# What was measured:
# [1] = tested on: HCT-116; experiment: Cell cycle arrest in human HCT116 cells released from G2 block assessed as accumulation at G1 phase at 10 uM after 24 hrs by flow cytometry; type: functional
# [2] = Selectivity ratio of IC50 for human CCL186 cells to IC50 for human HCT116 cells; type: ADME, cell-based, HCT-116; settings: CCL186 cells and HCT116 cells, read-out: Ratio IC50
# In short: (§1)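 MTT assay. MCF7 and CCL186 cells were grown in EMEM/10% FBS, HCT116 in McCoy's 5A/10% FBS. Seeding was 10,000 (MCF7), 4000 (HCT116) and 5000 (CCL186) cells per well, 24 h. Compound exposure was 72 h, DMSO ≤1% final. MTT 0.5 mg/ml for 3 h, formazan dissolved in DMSO, A590. IC50 came from sigmoidal survival curves, with 3 separate occasions per concentration. Ratio = IC50 CCL186 / IC50 of the cancer line.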
# [3] = tested on: HCT-116; experiment: Cell cycle arrest in human HCT116 cells released from G2 block assessed as accumulation at sub G1 phase at 10 uM after 24 hrs by flow cytometry; type: functional
# [4] = molecular target: T1, CYP1A1 (Mus musculus, UniProt P00184); experiment: Induction of CYP1A1 activity in mouse Hepa-1c1c7 cells assessed as induction ratio at 0.05 uM after 48 hrs by EROD assay relative to control; type: ADME, cell-based
# T1 sequence (P00184 whole entry): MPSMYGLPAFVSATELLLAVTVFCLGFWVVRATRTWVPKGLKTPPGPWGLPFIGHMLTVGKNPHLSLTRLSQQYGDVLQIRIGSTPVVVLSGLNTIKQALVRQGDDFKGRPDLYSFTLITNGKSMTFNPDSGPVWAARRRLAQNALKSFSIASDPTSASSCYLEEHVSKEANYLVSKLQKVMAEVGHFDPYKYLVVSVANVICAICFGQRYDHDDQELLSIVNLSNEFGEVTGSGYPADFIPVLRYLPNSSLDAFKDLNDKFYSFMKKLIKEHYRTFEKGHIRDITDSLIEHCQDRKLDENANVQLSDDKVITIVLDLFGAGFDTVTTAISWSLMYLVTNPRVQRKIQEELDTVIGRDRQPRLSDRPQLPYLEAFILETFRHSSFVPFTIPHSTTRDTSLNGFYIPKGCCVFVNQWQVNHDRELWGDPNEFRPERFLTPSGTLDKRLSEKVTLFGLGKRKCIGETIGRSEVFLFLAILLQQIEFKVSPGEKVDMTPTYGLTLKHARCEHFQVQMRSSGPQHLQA
# In short: (§2)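 About 10,000 Hepa1c1c7 cells/well cultured 24 h, then compound (0.5% DMSO final) for 48 h, at roughly 4 × the concentration doubling NQO1 activity. After PBS wash, cells given 5 µM 7-ethoxyresorufin plus 2 mM salicylamide, 37 °C, 40 min; resorufin fluorescence ex 530/em 590 nm, corrected for compound fluorescence. Ratio = (treated − blank)/(DMSO control − blank); mean ± SD, n = 3.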
# [5] = tested on: MCF7; experiment: Antiproliferative activity against human MCF7 cells after 72 hrs by MTT assay; type: functional, cell-based; settings: MCF7, 72 h
# In short: (§3)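 Cells seeded at 10,000 (MCF7), 4000 (HCT116) or 5000 (CCL186) per well and grown 24 h; MCF7 and CCL186 in EMEM with pyruvate, glutamine, 10% FBS; HCT116 in McCoy's 5A with 10% FBS. Compounds from DMSO stocks (≤1% DMSO final), 72 h exposure; MTT 0.5 mg/ml for 3 h, formazan in DMSO read at 590 nm. IC50 from sigmoidal survival curve, three separate occasions.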
# [6] = tested on: HCT-116; experiment: Antiproliferative activity against human HCT116 cells after 72 hrs by MTT assay; type: functional, cell-based; settings: HCT-116, 72 h; in short: as §3
# [7] = Antiproliferative activity against human CCL186 cells after 72 hrs by MTT assay; type: cell-based; settings: CCL186, 72 h; in short: as §3
# [8] = Cytotoxicity against mouse Hepa-1c1c7 cells after 48 hrs by MTT assay; type: cell-based; settings: hepa-1c1c7, 48 h
# In short: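 Murine hepatoma cells in α-MEM with 10% heat- and charcoal-treated fetal calf serum, passages 6–17; MTT read-out as for the cancer lines but with 48 h compound exposure. Highest concentration tested 25 µM. IC50 from survival-versus-concentration curve; mean and SD, n = 3.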
# [9] = tested on: MCF7; experiment: Selectivity ratio of IC50 for human CCL186 cells to IC50 for human MCF7 cells; in short: as §1
# [10] = tested on: HCT-116; experiment: Cell cycle arrest in human HCT116 cells released from G1 block assessed as accumulation at G1 phase at 10 uM after 24 hrs by flow cytometry; type: functional
# [11] = tested on: HCT-116; experiment: Cell cycle arrest in human HCT116 cells released from G1 block assessed as accumulation at S phase at 10 uM after 24 hrs by flow cytometry; type: functional
# [12] = tested on: HCT-116; experiment: Cell cycle arrest in human HCT116 cells released from G2 block assessed as accumulation at G2/M phase at 10 uM after 24 hrs by flow cytometry; type: functional
# [13] = molecular target: NAD(P)H dehydrogenase [quinone] 1 (Mus musculus) (UniProt Q64669); experiment: Induction of NQO1 activity in mouse Hepa-1c1c7 cells assessed as induction ratio at 0.05 uM after 48 hrs by MTT assay relative to control; type: cell-based
# NAD(P)H dehydrogenase [quinone] 1 (Mus musculus), sequence (Q64669 whole entry): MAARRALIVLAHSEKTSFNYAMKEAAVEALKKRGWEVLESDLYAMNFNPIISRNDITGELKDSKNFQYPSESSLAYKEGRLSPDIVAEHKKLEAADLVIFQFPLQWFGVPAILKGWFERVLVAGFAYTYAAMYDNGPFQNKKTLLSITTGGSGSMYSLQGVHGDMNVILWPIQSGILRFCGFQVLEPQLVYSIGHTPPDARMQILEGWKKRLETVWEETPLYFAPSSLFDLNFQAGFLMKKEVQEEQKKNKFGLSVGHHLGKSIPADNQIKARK
# In short: (§4)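 Hepa1c1c7 cells, 10,000 per well, 24 h, were then treated 48 h (DMSO ≤0.5%). Digitonin/EDTA lysates were assayed for menadione-dependent MTT-formazan formation using a G6P/G6PDH NADPH-generating mix with FAD at pH 7.4. The reaction ran 5 min, was stopped with dicoumarol, and read at A590. Degree of induction = (A test − blank)/(A control − blank). Ratios were read off the induction–concentration plot at the EROD test concentration.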
# [14] = tested on: HCT-116; experiment: Cell cycle arrest in human HCT116 cells released from G2 block assessed as accumulation at S phase at 10 uM after 24 hrs by flow cytometry; type: functional
# [15] = tested on: HCT-116; experiment: Cell cycle arrest in human HCT116 cells released from G1 block assessed as accumulation at sub G1 phase at 10 uM after 24 hrs by flow cytometry; type: functional
# [16] = tested on: HCT-116; experiment: Cell cycle arrest in human HCT116 cells released from G1 block assessed as accumulation at G2/M phase at 10 uM after 24 hrs by flow cytometry; type: functional
# [17] = tested on: HCT-116; experiment: Cell cycle arrest in human HCT116 cells released from G2 block assessed as accumulation at S phase at 5 uM after 24 hrs by flow cytometry; type: functional
# [18] = molecular target: T1, CYP1A1; experiment: Induction of CYP1A1 activity in mouse Hepa-1c1c7 cells assessed as induction ratio at 0.5 uM after 48 hrs by EROD assay relative to control; type: ADME, cell-based; in short: as §2
# [19] = tested on: HCT-116; experiment: Cell cycle arrest in human HCT116 cells released from G1 block assessed as accumulation at G2/M phase at 5 uM after 24 hrs by flow cytometry; type: functional
# [20] = tested on: HCT-116; experiment: Cell cycle arrest in human HCT116 cells released from G1 block assessed as accumulation at S phase at 5 uM after 24 hrs by flow cytometry; type: functional
# [21] = tested on: HCT-116; experiment: Cell cycle arrest in human HCT116 cells released from G2 block assessed as accumulation at sub G1 phase at 5 uM after 24 hrs by flow cytometry; type: functional
# [22] = tested on: HCT-116; experiment: Cell cycle arrest in human HCT116 cells released from G1 block assessed as accumulation at sub G1 phase at 5 uM after 24 hrs by flow cytometry; type: functional
# [23] = tested on: HCT-116; experiment: Cell cycle arrest in human HCT116 cells released from G2 block assessed as accumulation at G2/M phase at 5 uM after 24 hrs by flow cytometry; type: functional
# [24] = tested on: HCT-116; experiment: Cell cycle arrest in human HCT116 cells released from G1 block assessed as accumulation at G1 phase at 5 uM after 24 hrs by flow cytometry; type: functional
# [25] = tested on: HCT-116; experiment: Cell cycle arrest in human HCT116 cells released from G2 block assessed as accumulation at G1 phase at 5 uM after 24 hrs by flow cytometry; type: functional
# [26] = molecular target: NAD(P)H dehydrogenase [quinone] 1 (Mus musculus) (UniProt Q64669); experiment: Induction of NQO1 activity in mouse Hepa-1c1c7 cells assessed as induction ratio at 0.5 uM after 48 hrs by MTT assay relative to control; type: cell-based; in short: as §4
# [27] = molecular target: T1, CYP1A1; experiment: Induction of CYP1A1 activity in mouse Hepa-1c1c7 cells assessed as induction ratio at 15 uM by EROD assay relative to control; type: ADME, cell-based
# In short: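 Hepa1c1c7 cells were seeded at 10,000 per well and grown 24 h. They were then exposed 48 h to compound (final DMSO 0.5% v/v) at about 4 × the NQO1 CD. After a PBS wash, cells got 5 µM 7-ethoxyresorufin plus 2 mM salicylamide in medium, 37 °C, 40 min. Resorufin was read at ex 530/em 590 nm, corrected for compound fluorescence. Ratio = (F treated − blank)/(F DMSO control − blank); mean ± SD, n = 3.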
# [28] = molecular target: NAD(P)H dehydrogenase [quinone] 1 (Mus musculus) (UniProt Q64669); experiment: Induction of NQO1 activity in mouse Hepa-1c1c7 cells assessed as induction ratio at 15 uM after 48 hrs by MTT assay relative to control; type: cell-based; in short: as §4
smiles,measurement,setting,value
COc1ccc(OC)c(/C=C2/C(=O)Nc3ccccc32)c1,Activity,[1],39.33%
same,selectivity ratio,[2],2.4
same,Activity,[3],9.83%
same,"fold induction at 48 h, 0.05 µM",[4],3.08
same,IC50,[5],7.7 µM
same,IC50,[6],5.1 µM
same,IC50,[7],18.1 µM
same,IC50,[8],> 25 µM
same,Ratio IC50,[9],3.5
same,Activity,[10],24.24%
same,Activity,[11],26.68%
same,Activity,[12],34.26%
same,Ratio,[13],3.32
same,Activity,[14],16.68%
same,Activity,[15],2.64%
same,Activity,[16],46.51%
COc1ccc2c(c1)NC(=O)/C2=C/c1cccc(C(F)(F)F)c1,Activity,[17],17.96%
same,selectivity ratio,[2],1.4
same,"fold induction at 48 h, 0.5 µM",[18],1.36
same,IC50,[5],3.8 µM
same,IC50,[6],1.9 µM
same,Activity,[19],59.16%
same,Activity,[20],19.12%
same,IC50,[7],5.4 µM
same,Activity,[21],20.69%
same,IC50,[8],2.6 µM
same,Ratio IC50,[9],2.8
same,Activity,[22],4.39%
same,Activity,[23],31.58%
same,Activity,[24],17.5%
same,Activity,[25],30.55%
same,Ratio,[26],4.22
O=C1Nc2ccccc2/C1=C\c1ccc(F)cc1F,fold induction at 15 µM,[27],1.89
same,IC50,[8],> 25 µM
same,Ratio,[28],5.06

# — ChEMBL document CHEMBL1153905, “Functionalized 3-benzylidene-indolin-2-ones: inducers of NAD(P)H-quinone oxidoreductase 1 (NQO1) with antiproliferative activity” (Bioorg Med Chem, 2009)
